Legend:
HCT-116 [1] = test: Growth inhibition of human HCT116 cells at 10 uM after 24 hrs by MTT assay relative to control; type: functional; conditions: HCT-116, 24 h, read-out: GI
Outline: (§1)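 Monolayers seeded 24 h before treatment, then exposed to compound, with DMEM or RPMI 1640 plus 10% FBS as growth medium. MTT (5 mg mL–1 stock) incubated 2–4 h at 37 °C, formazan dissolved in DMSO, and absorbance read at 570 nm. Growth inhibition reported as % of control.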

HCT-116 [2] = test: Growth inhibition of human HCT116 cells at 5 uM after 24 hrs by MTT assay relative to control; type: functional; conditions: HCT-116, 24 h, read-out: GI; outline: as §1
L02 = test: Cytotoxicity against human LO2 cells assessed as reduction in cell growth at 5 to 10 uM after 24 hrs by MTT assay; type: cell-based; conditions: l02, 24 h
HCT-116 [3] = test: Growth inhibition of human HCT116 cells at 2.5 uM after 24 hrs by MTT assay relative to control; type: functional; conditions: HCT-116, 24 h, read-out: GI; outline: as §1
HCT-116 [4] = test: Potentiation of cisplatin-induced antiproliferative activity against human HCT116 cells assessed as cell growth inhibition at 2.5 uM preincubated for 24 hrs followed by 2.5 uM cisplatin addition and measured after 48 hrs by MTT assay (reference value: 26.98 +/-2.84%); type: functional; conditions: read-out: GI
A549 [5] = test: Growth inhibition of human A549 cells at 10 uM after 24 hrs by MTT assay relative to control; type: functional; conditions: A549, 24 h, read-out: GI; outline: as §1
HepG2 [6] = test: Growth inhibition of human HepG2 cells at 10 uM after 24 hrs by MTT assay relative to control; type: functional; conditions: HepG2, 24 h, read-out: GI; outline: as §1
KB [7] = test: Growth inhibition of human KB cells at 10 uM after 24 hrs by MTT assay relative to control; type: functional; conditions: read-out: GI; outline: as §1
MCF7 [8] = test: Growth inhibition of human MCF7 cells at 10 uM after 24 hrs by MTT assay relative to control; type: functional; conditions: MCF7, 24 h, read-out: GI; outline: as §1
HeLa [9] = test: Growth inhibition of human HeLa cells at 10 uM after 24 hrs by MTT assay relative to control; type: functional; conditions: read-out: GI; outline: as §1
A549 [10] = test: Growth inhibition of human A549 cells at 5 uM after 24 hrs by MTT assay relative to control; type: functional; conditions: A549, 24 h, read-out: GI; outline: as §1
HepG2 [11] = test: Growth inhibition of human HepG2 cells at 5 uM after 24 hrs by MTT assay relative to control; type: functional; conditions: HepG2, 24 h, read-out: GI; outline: as §1
KB [12] = test: Growth inhibition of human KB cells at 5 uM after 24 hrs by MTT assay relative to control; type: functional; conditions: read-out: GI; outline: as §1
MCF7 [13] = test: Growth inhibition of human MCF7 cells at 5 uM after 24 hrs by MTT assay relative to control; type: functional; conditions: MCF7, 24 h, read-out: GI; outline: as §1
HeLa [14] = test: Growth inhibition of human HeLa cells at 5 uM after 24 hrs by MTT assay relative to control; type: functional; conditions: read-out: GI; outline: as §1

Compound | inhibition of growth at 10 µM (HCT-116 [1]) [%] | inhibition of growth at 5 µM (HCT-116 [2]) [%] | Activity (L02) | inhibition of growth at 2.5 µM (HCT-116 [3]) [%] | inhibition of growth at 2.5 µM (HCT-116 [4]) [%] | inhibition of growth at 10 µM (A549 [5]) [%] | inhibition of growth at 10 µM (HepG2 [6]) [%] | inhibition of growth at 10 µM (KB [7]) [%] | inhibition of growth at 10 µM (MCF7 [8]) [%] | inhibition of growth at 10 µM (HeLa [9]) [%] | inhibition of growth at 5 µM (A549 [10]) [%] | inhibition of growth at 5 µM (HepG2 [11]) [%] | inhibition of growth at 5 µM (KB [12]) [%] | inhibition of growth at 5 µM (MCF7 [13]) [%] | inhibition of growth at 5 µM (HeLa [14]) [%]
CS(=O)(=O)c1ccc(-c2cnc3[nH]cc(-c4nnc(-c5cccnc5)o4)c(=O)c3c2)cc1 | 14.7 | 9.26 | Non-Toxic | 4.32 | 28.6 | – | – | – | – | – | – | – | – | – | –
N#Cc1ccc(-c2cnc3[nH]cc(-c4nnc(-c5ccc(F)cc5)o4)c(=O)c3c2)cc1 | 18.9 | 12.6 | Non-Toxic | 10.2 | 25.6 | – | – | – | – | – | – | – | – | – | –
CS(=O)(=O)c1ccc(-c2cnc3[nH]cc(-c4nnc(-c5ccc(F)cc5)o4)c(=O)c3c2)cc1 | 18.6 | 14.9 | Non-Toxic | 10.7 | 39.5 | 3.59 | 11.1 | 7.58 | 8.1 | 15.7 | 3.11 | 9.45 | 2.55 | 3.78 | 8.47
O=c1c(-c2nnc(-c3ccc(Cl)cc3)o2)c[nH]c2ncc(-c3ccccc3)cc12 | 21.6 | 12.3 | Non-Toxic | 9.81 | 29.8 | 9.77 | 14.9 | 19.5 | 26.9 | 31.3 | 1.44 | 5.1 | 2.15 | 11.9 | 3.55
N#Cc1ccc(-c2cnc3[nH]cc(-c4nnc(-c5ccc(Cl)cc5)o4)c(=O)c3c2)cc1 | 18.3 | 17.9 | Non-Toxic | 13.7 | 35.4 | 12.5 | 12.7 | 9.73 | 19.7 | 13.7 | 7.6 | 11.5 | 7.35 | 4.65 | 4.8
CS(=O)(=O)c1ccc(-c2cnc3[nH]cc(-c4nnc(-c5ccncc5)o4)c(=O)c3c2)cc1 | 7.83 | 5.61 | Non-Toxic | 2.64 | 29.2 | 12.1 | 6.65 | 3.02 | 4.27 | 18.4 | 6.76 | 3.49 | 2.16 | 2.35 | 7.08
CS(=O)(=O)c1ccc(-c2cnc3[nH]cc(-c4nnc(-c5ccccn5)o4)c(=O)c3c2)cc1 | 16.2 | 11.3 | Non-Toxic | 5.37 | 34.3 | – | – | – | – | – | – | – | – | – | –
CS(=O)(=O)c1ccc(-c2cnc3[nH]cc(-c4nnc(-c5ccccc5)o4)c(=O)c3c2)cc1 | 15.7 | 8.6 | Non-Toxic | 0.53 | 27.2 | 9.51 | 6.98 | 5.2 | 2.83 | 17.5 | 8.17 | 5.46 | 4.38 | 1.38 | 8.58
CS(=O)(=O)c1ccc(-c2cnc3[nH]cc(-c4nnc(-c5ccc(Cl)cc5)o4)c(=O)c3c2)cc1 | 17 | 16.4 | Non-Toxic | 2.06 | 24.9 | 26.8 | 11.6 | 9.3 | 13.1 | 1.64 | 23.8 | 11.2 | 2.15 | 0.86 | 1.07
O=c1c(-c2nnc(-c3ccc(Cl)cc3)o2)c[nH]c2ncc(-c3cccnc3)cc12 | 11.8 | 15.9 | Non-Toxic | 10.4 | 20.1 | – | – | – | – | – | – | – | – | – | –
O=c1c(-c2nnc(-c3ccc(F)cc3)o2)c[nH]c2ncc(-c3ccncc3)cc12 | 20.5 | 10.9 | Non-Toxic | 7.54 | 19.6 | – | – | – | – | – | – | – | – | – | –
O=c1c(-c2nnc(-c3ccc(F)cc3)o2)c[nH]c2ncc(-c3cccnc3)cc12 | 19.7 | 11.1 | Non-Toxic | 9.87 | 20.1 | – | – | – | – | – | – | – | – | – | –
